Assay results reported in ChEMBL document CHEMBL2375308, “Synthesis and selected immunological properties of substituted quino[3,2-b]benzo[1,4]thiazines” (Eur J Med Chem, 2013).
Active and inactive are the calls of the source. The calls are words filed in the database; no cut-off is given here.

Legend:
SW948 [1] = test: Growth inhibition of human SW948 cells at 5 ug/mL after 3 days by MTT assay relative to control; type: functional; conditions: SW948, 72 h, read-out: GI
How it was run: (§1)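 Lines resuspended in culture medium: L-1210 at 1.5 × 10⁴ cells/well, SW-948 and A-431 at 2.5 × 10⁴ cells/well. Preparations added over […], cisplatin reference at the same concentrations. 3-day incubation, proliferation by MTT; mean OD of quadruplicate wells ±SE, expressed as percentage inhibition.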

L1210 [2] = test: Growth inhibition of mouse L1210 cells at 10 ug/mL after 3 days by MTT assay relative to control; type: functional; conditions: L1210, 72 h, read-out: GI; how it was run: as §1
SW948 [3] = test: Growth inhibition of human SW948 cells at 10 ug/mL after 3 days by MTT assay relative to control; type: functional; conditions: SW948, 72 h, read-out: GI; how it was run: as §1
A-431 [4] = test: Growth inhibition of human A431 cells at 10 ug/mL after 3 days by MTT assay relative to control; type: functional; conditions: A-431, 72 h, read-out: GI; how it was run: as §1
SW948 [5] = test: Growth inhibition of human SW948 cells at 10 to 50 ug/mL after 3 days by MTT assay; type: functional, cell-based; how it was run: as §1
A-431 [6] = test: Growth inhibition of human A431 cells at 10 to 50 ug/mL after 3 days by MTT assay; type: functional, cell-based; how it was run: as §1
L1210 [7] = test: Growth inhibition of mouse L1210 cells at 10 to 50 ug/mL after 3 days by MTT assay; type: functional, cell-based; how it was run: as §1
PBMC [8] = test: Inhibition of LPS-induced TNFalpha production in human PBMC at 25 ug/mL after overnight incubation relative to DMSO-treated control; type: functional
How it was run: (§2)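 Single-donor venous blood diluted 10× in RPMI-1640, 1 mL aliquots, stimulated with LPS (E. coli O111:B4). Compounds added at […]; corresponding DMSO dilutions as controls. Overnight incubation, supernatants frozen at −20 °C, TNF-α measured by biological assay; percentage inhibition versus DMSO control.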

PBMC [9] = test: Inhibition of LPS-induced TNFalpha production in human PBMC at 5 ug/mL after overnight incubation relative to DMSO-treated control; type: functional; how it was run: as §2
PBMC [10] = test: Antiproliferative activity against PHA-stimulated human PBMC at 50 ug/mL after 4 days by MTT assay relative to DMSO-treated control; type: functional
How it was run: (§3)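 PBMC from one donor's heparinized blood, Ficoll gradient isolated, in RPMI-1640 with 10% FCS; 2 × 10⁵ cells/well. PHA added at […]; compounds from DMSO stock (10 mg/mL) diluted in medium; matching DMSO dilutions as control. Four-day culture, proliferation read by MTT colorimetry; percentage inhibition versus control.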

PBMC [11] = test: Antiproliferative activity against PHA-stimulated human PBMC at 10 ug/mL after 4 days by MTT assay relative to DMSO-treated control; type: functional; how it was run: as §3
PBMC [12] = test: Cytotoxicity against human PBMC cells at 10 ug/mL after 24 hrs by MTT assay relative to DMSO-treated control; type: cell-based
How it was run: (§4)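 Ficoll-isolated PBMC ([…]) in supplemented RPMI-1640, 2 × 10⁵/well, cultured 24 h with the preparations at the indicated concentrations; compounds dissolved in DMSO (10 mg/mL stock) and diluted in medium.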

PBMC [13] = test: Cytotoxicity against human PBMC cells at 50 ug/mL after 24 hrs by MTT assay relative to DMSO-treated control; type: cell-based; how it was run: as §4

Row | Compound | inhibition of growth at 5 µg/mL (SW948 [1]) [%] | inhibition of growth at 10 µg/mL (L1210 [2]) [%] | inhibition of growth at 10 µg/mL (SW948 [3]) [%] | inhibition of growth at 10 µg/mL (A-431 [4]) [%] | growth inhibition (GI) (SW948 [5]) | growth inhibition (GI) (A-431 [6]) | growth inhibition (GI) (L1210 [7]) | inhibition at 25 µg/mL (PBMC [8]) [%] | inhibition at 5 µg/mL (PBMC [9]) [%] | Activity (PBMC [10]) [%] | Activity (PBMC [11]) [%] | Activity (PBMC [12]) | Activity (PBMC [13])
1 | CSc1ccc2c(c1)Sc1cc3ccccc3nc1N2CCCCNC(=O)NCCCl | 96 | 91.8 | 91.8 | 91.8 | Active | Active | Active | 47.5 | 73.3 | 92.7 | 94.8 | 4.2% | 95.1%
2 | O=C(NCCCl)NCCCN1c2ccc(Cl)cc2Sc2cc3ccccc3nc21 | 96 | 91.8 | 91.8 | 91.8 | Active | Active | Active | 72.1 | 9.2 | 100 | 98.6 | 15.9% | 89.5%
3 | CC(=O)NCCCCN1c2ccc(Cl)cc2Sc2cc3ccccc3nc21 |  | 91.8 | 91.8 | 91.8 | Active | Active | Active | 53.4 | 13.2 | 92.6 | 71.2 | Non-toxic | Non-toxic
4 | CCOC(=O)NCCCN1c2ccccc2Sc2cc3ccccc3nc21 |  |  |  |  |  |  |  | 14.1 | 7.7 | 88.4 | 69.7 | Non-toxic | Non-toxic
5 | Brc1ccc2c(c1)Nc1nc3ccccc3cc1S2 |  |  |  |  |  |  |  | -25 | 11.2 | 20.6 | 4.3 | Non-toxic | Non-toxic
6 | Cc1ccc(S(=O)(=O)NCCCN2c3ccc(Cl)cc3Sc3cc4ccccc4nc32)cc1 |  |  |  |  |  |  |  | 20.9 | 5.9 | 22.7 | 12.9 | Non-toxic | Non-toxic
7 | Cc1ccc(S(=O)(=O)NCCCN2c3ccccc3Sc3cc4ccccc4nc32)cc1 |  |  |  |  |  |  |  | 15.6 | 3.8 | -0.8 | 6.6 | Non-toxic | Non-toxic
8 | Clc1cccc2c1Sc1cc3ccccc3nc1N2 |  |  |  |  |  |  |  | 4.6 | 17 | 10.8 | 10.7 | Non-toxic | 13%
9 | FC(F)(F)c1ccc2c(c1)Sc1cc3ccccc3nc1N2 |  |  |  |  |  |  |  | -5.6 | 51.1 | 61 | 24.9 | Non-toxic | Non-toxic
